In ChEMBL document CHEMBL4706770, “SD-91 as A Potent and Selective STAT3 Degrader Capable of Achieving Complete and Long-Lasting Tumor Regression” (ACS Med Chem Lett, 2021):
Calls of active or inactive are those of the source. The rule behind the calls is not given here.

How the values were obtained:
[1] = target: T1, Signal transducer and activator of transcription 6 (Homo sapiens) (UniProt P42226); test: Induction of STAT6 degradation in human SU-DHL-1 cells at 0.25 to 100 uM incubated for 14 hrs by Western blot analysis; assay type: cell-based; settings: dose 0.25-100 µM
T1 sequence (whole entry): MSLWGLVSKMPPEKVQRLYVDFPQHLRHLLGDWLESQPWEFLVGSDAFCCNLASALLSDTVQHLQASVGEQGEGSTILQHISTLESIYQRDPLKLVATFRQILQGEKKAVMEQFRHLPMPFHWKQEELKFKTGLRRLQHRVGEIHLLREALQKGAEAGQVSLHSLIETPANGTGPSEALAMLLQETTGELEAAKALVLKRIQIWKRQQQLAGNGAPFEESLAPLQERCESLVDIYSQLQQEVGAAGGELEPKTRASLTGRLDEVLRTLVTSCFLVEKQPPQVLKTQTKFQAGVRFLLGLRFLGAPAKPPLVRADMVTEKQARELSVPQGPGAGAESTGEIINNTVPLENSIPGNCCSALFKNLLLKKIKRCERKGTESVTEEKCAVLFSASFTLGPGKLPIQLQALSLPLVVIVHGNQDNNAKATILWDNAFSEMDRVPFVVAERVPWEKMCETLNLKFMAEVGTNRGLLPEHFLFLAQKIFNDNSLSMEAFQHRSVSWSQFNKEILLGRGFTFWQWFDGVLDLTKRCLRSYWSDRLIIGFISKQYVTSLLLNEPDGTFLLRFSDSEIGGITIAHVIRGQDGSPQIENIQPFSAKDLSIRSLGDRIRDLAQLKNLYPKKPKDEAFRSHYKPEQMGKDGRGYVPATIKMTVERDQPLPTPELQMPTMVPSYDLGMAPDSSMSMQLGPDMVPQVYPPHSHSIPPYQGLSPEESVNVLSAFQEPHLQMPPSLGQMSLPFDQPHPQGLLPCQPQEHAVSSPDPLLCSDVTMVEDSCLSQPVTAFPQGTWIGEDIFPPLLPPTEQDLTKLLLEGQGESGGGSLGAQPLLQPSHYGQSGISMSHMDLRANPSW

[2] = target: T2, Signal transducer and activator of transcription 3 (Homo sapiens, UniProt P40763); test: Induction of STAT3 degradation in human SU-DHL-1 cells at 0.25 to 100 uM incubated for 14 hrs by Western blot analysis; assay type: cell-based; settings: dose 0.25-100 µM
[3] = target: T3, Signal transducer and activator of transcription 5A (Homo sapiens) (UniProt P42229); test: Induction of STAT5 degradation in human SU-DHL-1 cells at 0.25 to 100 uM incubated for 14 hrs by Western blot analysis; assay type: cell-based; settings: dose 0.25-100 µM
T3 sequence (whole entry): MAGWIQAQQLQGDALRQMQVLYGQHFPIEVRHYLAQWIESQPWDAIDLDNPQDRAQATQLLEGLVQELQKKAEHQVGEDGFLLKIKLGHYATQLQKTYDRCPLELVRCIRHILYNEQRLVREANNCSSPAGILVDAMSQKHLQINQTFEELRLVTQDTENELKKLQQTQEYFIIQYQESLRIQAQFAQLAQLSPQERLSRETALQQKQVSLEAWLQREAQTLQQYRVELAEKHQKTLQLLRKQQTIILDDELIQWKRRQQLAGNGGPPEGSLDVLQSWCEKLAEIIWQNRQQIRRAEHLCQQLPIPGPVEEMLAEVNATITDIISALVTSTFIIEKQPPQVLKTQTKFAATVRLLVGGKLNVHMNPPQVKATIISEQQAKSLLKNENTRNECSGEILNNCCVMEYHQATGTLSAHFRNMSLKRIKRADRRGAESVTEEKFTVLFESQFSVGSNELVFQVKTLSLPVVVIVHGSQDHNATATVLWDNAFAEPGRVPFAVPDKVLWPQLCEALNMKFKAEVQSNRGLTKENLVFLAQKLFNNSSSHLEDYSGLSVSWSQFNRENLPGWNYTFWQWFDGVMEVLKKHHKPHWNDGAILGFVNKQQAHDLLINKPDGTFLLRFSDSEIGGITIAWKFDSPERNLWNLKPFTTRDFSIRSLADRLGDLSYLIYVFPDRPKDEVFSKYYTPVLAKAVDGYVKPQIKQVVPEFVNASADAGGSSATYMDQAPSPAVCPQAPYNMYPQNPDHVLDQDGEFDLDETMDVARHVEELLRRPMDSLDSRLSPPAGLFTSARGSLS

[4] = Antiproliferative activity against human SUP-M2 cells assessed as cell growth inhibition incubated for 4 days by CellTiter-Glo asssay; assay type: functional, cell-based, SUPM2; settings: SUP-M2, 96 h
Method in brief: (§1)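 Growth inhibition tested in MOLM-16 acute leukemia and SU-DHL-1 and SUP-M2 lymphoma cell lines.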

[5] = target: T4, Signal transducer and activator of transcription 2 (Homo sapiens, UniProt P52630); test: Induction of STAT2 degradation in human SUP-M2 cells at 0.25 to 100 uM incubated for 14 hrs by Western blot analysis; assay type: cell-based; settings: SUPM2, dose 0.25-100 µM
Method in brief: (§2)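 SU-DHL-1 or SUP-M2 cells treated over 25 nM to 100 μM. STAT family proteins assessed by Western blot.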

[6] = target: T1, Signal transducer and activator of transcription 6 (Homo sapiens); test: Induction of STAT6 degradation in human MOLM16 cells at 0.25 to 100 uM incubated for 4 hrs by Western blot analysis; assay type: cell-based; settings: dose 0.25-100 µM
Method in brief: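 Cells treated 4 h with compounds across 25 nM to 100 μM; STAT proteins detected by Western blot with GAPDH as loading control; STAT3 DC50 estimated by densitometry of STAT3 relative to GAPDH. Applies to MOLM-16 for all STATs, and to SU-DHL-1 and SUP-M2 for STAT3.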

[7] = target: T2, Signal transducer and activator of transcription 3; test: Induction of STAT3 degradation in human SUP-M2 cells at 0.25 to 100 uM incubated for 14 hrs by Western blot analysis; assay type: cell-based; settings: SUPM2, dose 0.25-100 µM
[8] = target: T1, Signal transducer and activator of transcription 6 (Homo sapiens); test: Induction of STAT6 degradation in human SUP-M2 cells at 0.25 to 100 uM incubated for 14 hrs by Western blot analysis; assay type: cell-based; settings: SUPM2, dose 0.25-100 µM
SU-DHL-1 = test: Antiproliferative activity against human SU-DHL-1 cells assessed as cell growth inhibition incubated for 4 days by CellTiter-Glo asssay; assay type: functional, cell-based; settings: SU-DHL-1, 96 h; method in brief: as §1
[9] = Antiproliferative activity against human MOLM-16 cells assessed as cell growth inhibition incubated for 4 days by CellTiter-Glo asssay; assay type: functional, cell-based; settings: MOLM16, 96 h; method in brief: as §1
[10] = target: T4, Signal transducer and activator of transcription 2; test: Induction of STAT2 degradation in human SU-DHL-1 cells at 0.25 to 100 uM incubated for 14 hrs by Western blot analysis; assay type: cell-based; settings: dose 0.25-100 µM; method in brief: as §2
[11] = target: T3, Signal transducer and activator of transcription 5A (Homo sapiens); test: Induction of STAT5 degradation in human SUP-M2 cells at 0.25 to 100 uM incubated for 14 hrs by Western blot analysis; assay type: cell-based; settings: SUPM2, dose 0.25-100 µM

T2 sequence (P40763 whole entry): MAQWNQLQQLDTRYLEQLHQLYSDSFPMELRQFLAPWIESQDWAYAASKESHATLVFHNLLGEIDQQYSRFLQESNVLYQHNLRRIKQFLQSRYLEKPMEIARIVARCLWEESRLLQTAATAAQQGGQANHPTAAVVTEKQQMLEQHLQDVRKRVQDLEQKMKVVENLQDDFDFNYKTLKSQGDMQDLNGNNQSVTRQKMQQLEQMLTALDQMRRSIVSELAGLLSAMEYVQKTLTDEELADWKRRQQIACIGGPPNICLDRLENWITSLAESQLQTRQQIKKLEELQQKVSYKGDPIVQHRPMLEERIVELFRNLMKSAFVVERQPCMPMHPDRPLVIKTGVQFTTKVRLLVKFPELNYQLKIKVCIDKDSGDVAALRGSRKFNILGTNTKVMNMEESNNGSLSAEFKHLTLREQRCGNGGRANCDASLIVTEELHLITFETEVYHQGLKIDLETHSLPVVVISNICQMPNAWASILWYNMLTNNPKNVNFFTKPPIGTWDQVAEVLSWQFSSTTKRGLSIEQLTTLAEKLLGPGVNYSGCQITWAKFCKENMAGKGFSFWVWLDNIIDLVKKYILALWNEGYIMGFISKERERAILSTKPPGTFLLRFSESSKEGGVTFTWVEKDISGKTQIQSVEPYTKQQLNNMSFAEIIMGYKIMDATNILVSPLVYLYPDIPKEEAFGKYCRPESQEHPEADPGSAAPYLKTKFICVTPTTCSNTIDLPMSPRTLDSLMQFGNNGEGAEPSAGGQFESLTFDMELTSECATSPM
T4 sequence (P52630 whole entry): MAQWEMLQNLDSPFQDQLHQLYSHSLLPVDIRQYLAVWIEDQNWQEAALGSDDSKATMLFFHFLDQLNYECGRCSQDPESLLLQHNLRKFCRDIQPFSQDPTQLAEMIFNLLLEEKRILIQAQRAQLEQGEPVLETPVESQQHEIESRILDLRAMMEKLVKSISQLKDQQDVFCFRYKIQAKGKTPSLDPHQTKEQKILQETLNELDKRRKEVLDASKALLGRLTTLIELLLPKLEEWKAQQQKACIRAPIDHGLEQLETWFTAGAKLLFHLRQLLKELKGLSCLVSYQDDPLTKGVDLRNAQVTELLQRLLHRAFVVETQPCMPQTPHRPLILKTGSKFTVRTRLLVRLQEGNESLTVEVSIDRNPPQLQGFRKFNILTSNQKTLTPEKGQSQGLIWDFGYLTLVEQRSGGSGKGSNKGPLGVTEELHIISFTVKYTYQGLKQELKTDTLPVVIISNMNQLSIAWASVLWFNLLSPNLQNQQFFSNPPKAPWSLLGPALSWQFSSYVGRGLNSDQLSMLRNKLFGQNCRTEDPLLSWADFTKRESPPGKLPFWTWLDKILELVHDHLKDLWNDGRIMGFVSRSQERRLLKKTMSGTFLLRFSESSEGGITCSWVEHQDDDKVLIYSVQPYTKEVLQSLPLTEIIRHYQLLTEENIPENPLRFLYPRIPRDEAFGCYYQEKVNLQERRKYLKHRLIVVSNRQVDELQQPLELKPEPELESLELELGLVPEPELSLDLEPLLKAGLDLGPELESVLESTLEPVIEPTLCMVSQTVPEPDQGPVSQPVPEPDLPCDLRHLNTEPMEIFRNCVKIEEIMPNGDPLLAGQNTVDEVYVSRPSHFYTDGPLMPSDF

For `CC(=O)N1CC[C@H]2CC[C@@H](C(=O)N[C@@H](CCC(N)=O)C(=O)NC(c3ccccc3)c3ccccc3)N2C(=O)[C@@H](NC(=O)c2cc3cc(C(=O)P(=O)(O)O)ccc3[nH]2)C1`, the Activity [1] was “inactive”, the Activity [2] was “inactive” and the Activity [3] was “inactive”. The IC50 [4] was greater than 10 µM, the Activity [5] was “inactive” and the Activity [6] was “inactive”. The Activity [7] was “inactive”, the Activity [8] was “inactive” and the IC50 (SU-DHL-1) was greater than 10 µM. For the same compound, the IC50 [9] was greater than 10 µM, the Activity [10] was “inactive” and the Activity [11] was “inactive”.

In the case of `CC(=O)N1CC[C@H]2CC[C@@H](C(=O)N[C@@H](CCC(N)=O)C(=O)NC(c3ccccc3)c3ccccc3)N2C(=O)[C@@H](NC(=O)c2cc3cc(C(F)(F)P(=O)(O)O)ccc3[nH]2)C1`, the Activity [1] is reported as “inactive”, the Activity [2] is reported as “inactive” and the Activity [3] is reported as “inactive”. The IC50 [4] was greater than 10 µM, the Activity [5] was “inactive” and the Activity [6] was “inactive”. The Activity [7] was “inactive”, the Activity [8] was “inactive” and the IC50 (SU-DHL-1) was greater than 10 µM. For the same compound, the IC50 [9] was greater than 10 µM, the Activity [10] was “inactive” and the Activity [11] was “inactive”.

With `NC(=O)CC[C@H](NC(=O)[C@@H]1CC[C@@H]2CCN(C(=O)CCCCCC#Cc3cccc4c3CN(C3CCC(=O)NC3=O)C4=O)C[C@H](NC(=O)c3cc4cc(C(F)(F)P(=O)(O)O)ccc4[nH]3)C(=O)N21)C(=O)NC(c1ccccc1)c1ccccc1` (stereo not given in full) the Activity [2] was “inactive”, the IC50 [4] was 0.53 µM and the IC50 (SU-DHL-1) was 3.4 µM. It also gave an IC50 [9] of 0.18 µM.

For `NC(=O)CC[C@H](NC(=O)[C@@H]1CC[C@@H]2CCN(C(=O)CCCCCC#Cc3cccc4c3CN(C3CCC(=O)NC3=O)C4=O)C[C@H](NC(=O)c3cc4cc(C(=O)P(=O)(O)O)ccc4[nH]3)C(=O)N21)C(=O)NC(c1ccccc1)c1ccccc1` (stereo not given in full), the Activity [1] was “inactive”, the Activity [2] was “Active” and the Activity [3] was “inactive”. For the same compound, the IC50 [4] was 0.46 µM, the Activity [5] was “inactive” and the Activity [6] was “inactive”. For the same compound, the Activity [7] was “Active”, the Activity [8] was “inactive” and the IC50 (SU-DHL-1) was 2.6 µM. The IC50 [9] was 0.17 µM, the Activity [10] was “inactive” and the Activity [11] was “inactive”.
